Only a selection was taken, and hits are over-represented in it overall.
GASC1 inh: inhibitors of GASC-1 (KDM4C) histone demethylase, primary screen, biochemical, single concentration HTS; Lysine-specific demethylase 4C (Homo sapiens), Q9H3R0; GST-KDM4C 2-372, H3K9me3 peptide, LANCE TR-FRET; inhibition, % at 12.5 µM; 0.15% of 96,000 active; AID 720574, 2013;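 active = mean replicate inhibition above about 25%, with at least 55% of replicates also reaching it, limit read from the data, passing the limit was not always enough; inconclusive = only one of those two conditions met; inactive = neither condition met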
Target sequence (Q9H3R0 2-372 limits assumed): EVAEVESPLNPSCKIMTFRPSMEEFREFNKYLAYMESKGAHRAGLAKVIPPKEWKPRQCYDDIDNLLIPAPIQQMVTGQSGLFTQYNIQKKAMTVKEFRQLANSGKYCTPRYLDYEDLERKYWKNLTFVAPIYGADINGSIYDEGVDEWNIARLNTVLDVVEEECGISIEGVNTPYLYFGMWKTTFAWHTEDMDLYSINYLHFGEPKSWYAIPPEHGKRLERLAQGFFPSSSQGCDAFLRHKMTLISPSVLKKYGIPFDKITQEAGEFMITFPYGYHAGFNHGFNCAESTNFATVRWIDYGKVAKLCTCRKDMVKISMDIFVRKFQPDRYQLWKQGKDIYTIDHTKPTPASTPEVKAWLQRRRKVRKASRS
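Material: GST-tagged GASC-1 (JMJD2C) catalytic fragment, aa 2-372. Input: enzyme final amount 10 nM. Medium: HEPES buffer, pH 7.5, plus ascorbate. Reagent: H3K9me3 peptide substrate, Fe(II), 2-oxoglutarate. Doses: single dose. Times: reaction 30 min RT, detection step 1 h RT. Measured by: LANCE TR-FRET. Evaluation: Fall in 671/618 emission ratio as inhibition.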
IDH1 R132H inh: inhibitors of IDH1 R132H reductase, primary screen, biochemical, plate reader, single point; Isocitrate dehydrogenase [NADP] cytoplasmic (Homo sapiens), O75874; diaphorase/resazurin fluorescence, 60 min; inhibition, % at 10 µM; 0.18% of 70,000 active; AID 624101, 2012; in the data active = inhibition above about 34%; inconclusive = no clear call, values can overlap the other calls; inactive = below about 11%;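 also: 0% = DMSO and 100% = no enzyme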
Target sequence (O75874 whole entry R132H): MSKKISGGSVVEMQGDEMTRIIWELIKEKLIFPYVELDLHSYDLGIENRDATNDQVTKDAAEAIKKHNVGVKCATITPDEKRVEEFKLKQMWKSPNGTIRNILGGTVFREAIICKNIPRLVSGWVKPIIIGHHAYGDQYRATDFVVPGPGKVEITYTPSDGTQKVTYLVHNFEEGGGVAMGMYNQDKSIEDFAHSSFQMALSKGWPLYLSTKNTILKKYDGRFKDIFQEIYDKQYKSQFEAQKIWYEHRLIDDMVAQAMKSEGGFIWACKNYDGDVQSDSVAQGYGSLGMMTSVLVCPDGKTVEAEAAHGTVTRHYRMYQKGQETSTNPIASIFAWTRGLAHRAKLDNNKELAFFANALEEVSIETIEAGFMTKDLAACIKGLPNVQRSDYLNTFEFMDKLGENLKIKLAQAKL
T cruzi growth-1: T. cruzi intracellular proliferation inhibitors, primary screen, cell-based, beta-gal Tulahuen parasites, NIH3T3 host, luminescence; T. cruzi beta-gal in NIH3T3, GalScreen luminescence, 90 h; inhibition, % at 8.34 µM; 5.9% of 77,000 active;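 active = mean inhibition above about 93%, with at least 55% of replicates each passing it, limit read from the data, passing the limit was not always enough; inconclusive = only one of those two conditions holds; inactive = neither condition holds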
T cruzi growth-2: T. cruzi intracellular proliferation inhibitors, confirmation, cell-based, NIH3T3 host, beta-gal parasite, luminescence, cherry-pick | shares compounds with T cruzi growth-1 | T. cruzi beta-gal in NIH3T3, GalScreen luminescence, 90 h | inhibition, % at 8.35 µM | 72% of 5,600 active;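 active = mean replicate inhibition above about 95% and at least 55% of replicates individually reaching it, limit read from the data; inconclusive = only one of the two criteria is met; inactive = neither criterion is met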
T cruzi growth-3: inhibitors of intracellular T. cruzi replication, confirmation, NIH3T3 host cells, beta-gal parasites, cherry-pick, set 2; AID 651740, 2012; T. cruzi beta-gal in NIH3T3, GalScreen luminescence, 90 h; shares compounds with T cruzi growth-1; 21% of 5,600 active; inhibition, % at 2.09 µM;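 active = mean inhibition above about 95%, with at least 55% of replicates also reaching it, limit read from the data; inconclusive = meets just one of the two conditions; inactive = meets neither condition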;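 also: plate controls were neutral control median for no effect and positive control median for full effect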
NIH3T3 tox: cytotoxicity in mouse NIH/3T3 fibroblasts, confirmation, cytotoxicity control for T. cruzi proliferation inhibitor project, cell-based, cherry-pick, single point. shares compounds with T cruzi growth-1. NIH/3T3 viability, CellTiter-Glo ATP luminescence, 90 h. cytotoxicity (signal decrease), % at 8.35 µM. 14% of 5,600 active. AID 651742, 2012;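 active = mean signal decrease across replicates above about 35% based on untreated-well scatter, with enough replicates individually passing, limit read from the data; inconclusive = no rule stated though some were filed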;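 also: 0% = median of neutral control wells and 100% = median of positive control wells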
3T3 cytotox 2: NIH/3T3 fibroblast cytotoxicity, confirmation, cytotoxicity control, cell-based, cherry-pick, single point, set 2 | shares compounds with T cruzi growth-1 | NIH/3T3 viability, CellTiter-Glo ATP luminescence, 90 h | inhibition, % at 24.9 µM | 56% of 5,600 active | AID 651744, 2012;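 active = mean loss of cell viability signal at or above a set limit, and enough replicates individually reaching it; inconclusive = meets only the mean limit or only the replicate share; inactive = meets neither condition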;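 also: 0% = median of neutral control wells and 100% = median of positive control wells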
An asterisk follows results filed as active; ? = inconclusive; / = not tested or not shown.

SMILES	GASC1 inh	IDH1 R132H inh	T cruzi growth-1	T cruzi growth-2	T cruzi growth-3	NIH3T3 tox	3T3 cytotox 2
COc1ccc(S(=O)(=O)Nc2ccc3c(c2)CC(=O)N([C@@H](C)CO)C[C@@H](C)[C@@H](CN(C)Cc2ccc(C(F)(F)F)cc2)O3)cc1	2.9	-1.2	76.5	/	/	/	/
O=C(C[C@@H]1CC[C@@H]2[C@H](COC[C@@H](O)CN2Cc2ccc(Oc3ccccc3)cc2)O1)N1CCOCC1	1.2	/	12.1	/	/	/	/
CC(C)NC(=O)N(C)C[C@@H]1Oc2c(NC(=O)c3cnccn3)cccc2C(=O)N([C@@H](C)CO)C[C@H]1C	0.6	/	/	/	/	/	/
CC(C)(C)c1ccc(SCC(O)CSc2nc3c(cc2C#N)CCCC3)cc1 (centres undefined)	/	-0.4	/	/	/	/	/
COc1ccc(S(=O)(=O)Nc2ccc3c(c2)C(=O)N([C@H](C)CO)C[C@H](C)[C@H](CN(C)S(=O)(=O)c2ccc(Cl)cc2)OCCCC[C@@H](C)O3)cc1	3.8	/	93.8	/	/	/	/
COCC(=O)N(C)C[C@H]1[C@H](c2ccc(-c3cccnc3)cc2)[C@H](CO)N1C(C)=O	-1.2	/	101.4*	6.8	-0.1	-25.6	-12.5
C[C@@H]1CCCCO[C@H](CN(C)C(=O)C2CCCCC2)[C@H](C)CN([C@@H](C)CO)C(=O)c2cc(N(C)C)ccc2O1	5.8	-3.3	110.4*	67.6	21.1	-0.9	3.1
O=C(CC1NC2CCCCC2NC1=O)Nc1ccc(Cl)c(Cl)c1 (centres undefined)	/	-0.4	/	/	/	/	/
Cc1ccc(S(=O)(=O)N(C)CC(=O)Nc2ccc(Br)cc2F)cc1	/	-0.3	/	/	/	/	/
O=C(N/N=C/c1ccc(OCc2ccccc2)cc1O)c1ccccn1	/	-0.2	/	/	/	/	/
COc1cc(NC(=O)C(C)Oc2ccc(Cl)cc2Cl)c(C(=O)O)cc1OC (centres undefined)	/	1.2	/	/	/	/	/
O=C(c1ccc(F)cc1)N1CCCCN2[C@H](CO)[C@H](c3ccc(/C=C/c4ccccc4)cc3)[C@@H]2C1	-1.5	/	110.9*	106.8*	?	23.3	105.2*
CCCNC(=O)[C@H]1[C@H](CO)[C@H]2Cn3c(ccc(-c4ccccc4)c3=O)[C@@H]1N2C(=O)CC1CC1	0.0	/	106.2*	81.7	2.9	3.1	-7.7
COc1ccccc1-c1ccc([C@H]2[C@@H](CO)N3CCCCN(C(=O)NC4CCCC4)C[C@@H]23)cc1	0.1	/	100.3*	109.1*	80.6	-11.5	34.1*
CC(=O)Nc1ccc(Br)cc1-c1nc2ccccc2nc1OCc1cccc(Cl)c1	/	-0.1	/	/	/	/	/
Cc1ccc(S(=O)(=O)N(C)C[C@H]2OCCCC[C@H](C)Oc3ccc(NC(=O)NC4CCCCC4)cc3C(=O)N([C@@H](C)CO)C[C@@H]2C)cc1	-0.8	-0.7	73.6	/	/	/	/
CC(C)CC#Cc1ccc2c(c1)O[C@H](CN(C)Cc1cccnc1)[C@@H](C)CN([C@@H](C)CO)S2(=O)=O	1.1	21.6	99.8*	93.1	101.9*	12.9	104.3*
CC(=O)c1cccc(NC(=O)CN(c2cc(Cl)c(Cl)cc2Cl)S(C)(=O)=O)c1	/	0.0	/	/	/	/	/
C[C@H]1CN([C@@H](C)CO)C(=O)c2cc(NC(=O)Cc3cn(C)c4ccccc34)ccc2O[C@H]1CN(C)Cc1ccc(C(F)(F)F)cc1	-0.7	-0.2	?	100.7*	46.7	-10.0	34.2
C[C@H]1CN([C@@H](C)CO)C(=O)c2cc(C#CCc3ccccc3)cnc2O[C@@H]1CN(C)Cc1cccc(F)c1	-1.6	0.0	?	89.5	89.0	-34.4	103.5*
CCn1c(SCC(=O)c2cccc([N+](=O)[O-])c2)nnc1-c1cccnc1	/	0.1	/	/	/	/	/
C[C@H]1CN([C@@H](C)CO)C(=O)c2cccc(NC(=O)Nc3ccccc3)c2O[C@@H]1CN(C)Cc1ccc(C(=O)Nc2ccccc2N)cc1	-0.7	/	99.7*	101.4*	98.5*	?	79.9*
COc1ccc(CN(C)C[C@H]2Oc3c(NC(=O)c4nc5ccccc5s4)cccc3C(=O)N([C@H](C)CO)C[C@@H]2C)cc1	0.4	-1.1	?	90.0	73.6	3.5	10.7
O=C(COc1ccc(C(=O)Nc2cc(Cl)ccc2Cl)cc1)Nc1cccc2ccccc12	/	0.2	/	/	/	/	/
C[C@@H]1CN([C@@H](C)CO)C(=O)CCCn2nncc2CO[C@@H]1CN(C)C(=O)c1ccc2ccn(C)c2c1	0.4	-1.5	18.1	/	/	/	/
SMILES	GASC1 inh	IDH1 R132H inh	T cruzi growth-1	T cruzi growth-2	T cruzi growth-3	NIH3T3 tox	3T3 cytotox 2
C[C@@H]1CN([C@H](C)CO)C(=O)c2cc(NC(=O)Nc3ccc(C(F)(F)F)cc3)ccc2O[C@@H](C)CCCCO[C@H]1CN(C)C(=O)Nc1ccc(C(F)(F)F)cc1	-2.1	-1.6	89.6	/	/	/	/
O=C(c1ccccc1)N1CC[C@@H]2[C@H](CO)Nc3ccc(-c4ccc(F)cc4)cc3[C@@H]21	-0.9	/	47.5	/	/	/	/
COc1ccc(CN(C)C[C@@H]2Oc3c(NS(=O)(=O)c4ccccc4)cccc3C(=O)N([C@H](C)CO)C[C@@H]2C)cc1	-0.6	/	6.2	/	/	/	/
C[C@@H]1CN([C@@H](C)CO)C(=O)c2c(c3ccccc3n2C)-c2ccccc2CO[C@@H]1CN(C)Cc1ccccc1C(F)(F)F	-3.4	/	/	/	/	/	/
CC(C)C#Cc1ccc2c(c1)O[C@@H](CN(C)Cc1ccccn1)[C@H](C)CN([C@H](C)CO)S2(=O)=O	/	-3.7	75.5	/	/	/	/
C[C@H](CO)N1C[C@H](C)[C@@H](CN(C)C)OCCCC[C@H](C)Oc2ccc(NC(=O)CCC(F)(F)F)cc2C1=O	0.5	1.5	52.4	/	/	/	/
CN(C)c1ccc2c(c1)[C@H]1C[C@H](CC(=O)NCc3ccc(-c4ccccc4)cc3)O[C@H](CO)[C@H]1O2	2.6	/	/	/	/	/	/
O=C(c1cccc(F)c1)N1CCCCN2[C@H](CO)[C@H](c3ccc(-c4ccc(F)cc4)cc3)[C@H]2C1	/	/	111.0*	101.7*	84.8	16.1	104.1*
CC(C)C#Cc1ccc([C@@H]2[C@H](CO)N3CCCCN(C(=O)Nc4ccccc4)C[C@@H]23)cc1	0.2	/	81.7	/	/	/	/
COCC(=O)Nc1ccc2c(c1)[C@@H]1C[C@@H](CC(=O)OC)O[C@H](CO)[C@@H]1O2	-1.6	0.4	4.5	/	/	/	/
COc1ccc(CNC(=O)C[C@H]2C[C@@H]3c4cc(NC(=O)C5CCC5)ccc4O[C@@H]3[C@H](CO)O2)cc1	2.6	0.0	164.5*	10.7	9.0	1.6	-5.5
C[C@@H]1CN([C@@H](C)CO)C(=O)c2cc(NC(=O)Nc3ccc4c(c3)OCO4)ccc2O[C@@H](C)CCCCO[C@@H]1CN(C)C	2.0	/	25.6	/	/	/	/
